This note sets out measurements from ChEMBL document CHEMBL5653631, “A Potent and Selective ULK1 Inhibitor Suppresses Autophagy and Sensitizes Cancer Cells to Nutrient Stress” (iScience, 2018).

The species named for assay [1] is Homo sapiens. Put plainly: Inhibition of human recombinant ABL at 40 nM related to control ULK1. The essentials:
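Radiometric activity assays in a panel of 327 human recombinant kinases, each run in duplicate at one inhibitor concentration. Activity remaining is expressed as percent of vehicle control, and percent inhibition is calculated as 100% minus percent activity remaining.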

Assay [2] concerns the target T1, Ephrin type-A receptor 3 (Homo sapiens) (UniProt P29320).
T1 sequence (whole entry): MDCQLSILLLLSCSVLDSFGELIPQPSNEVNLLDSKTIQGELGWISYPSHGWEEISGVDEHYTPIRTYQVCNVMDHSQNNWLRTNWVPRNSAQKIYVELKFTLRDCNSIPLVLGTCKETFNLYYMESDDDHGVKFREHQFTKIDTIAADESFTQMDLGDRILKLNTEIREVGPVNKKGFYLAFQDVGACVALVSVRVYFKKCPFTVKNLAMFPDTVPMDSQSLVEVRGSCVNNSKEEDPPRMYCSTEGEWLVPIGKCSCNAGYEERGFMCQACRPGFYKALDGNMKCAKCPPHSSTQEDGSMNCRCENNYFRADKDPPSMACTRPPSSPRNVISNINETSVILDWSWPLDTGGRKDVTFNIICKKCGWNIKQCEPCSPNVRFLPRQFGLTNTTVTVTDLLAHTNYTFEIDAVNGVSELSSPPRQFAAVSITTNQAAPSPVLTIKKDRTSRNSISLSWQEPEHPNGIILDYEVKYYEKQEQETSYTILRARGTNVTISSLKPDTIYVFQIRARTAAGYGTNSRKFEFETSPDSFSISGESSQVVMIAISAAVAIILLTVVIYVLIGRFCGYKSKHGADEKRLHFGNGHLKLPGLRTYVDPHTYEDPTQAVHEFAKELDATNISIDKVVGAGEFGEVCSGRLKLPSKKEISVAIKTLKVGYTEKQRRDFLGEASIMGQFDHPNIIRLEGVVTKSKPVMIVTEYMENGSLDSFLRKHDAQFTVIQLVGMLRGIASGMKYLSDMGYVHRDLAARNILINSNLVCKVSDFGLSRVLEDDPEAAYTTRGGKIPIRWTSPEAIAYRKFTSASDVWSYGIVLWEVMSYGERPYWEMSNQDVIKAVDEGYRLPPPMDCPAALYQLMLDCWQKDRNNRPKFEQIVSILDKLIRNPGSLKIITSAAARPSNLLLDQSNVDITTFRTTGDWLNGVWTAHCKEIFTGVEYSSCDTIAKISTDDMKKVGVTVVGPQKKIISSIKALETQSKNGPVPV
Put plainly: Inhibition of human recombinant EphA3 at 40 nM related to control ULK1.

The target in assay [3] is T2, Muscle, skeletal receptor tyrosine-protein kinase (Homo sapiens) (UniProt O15146).
T2 sequence (whole entry): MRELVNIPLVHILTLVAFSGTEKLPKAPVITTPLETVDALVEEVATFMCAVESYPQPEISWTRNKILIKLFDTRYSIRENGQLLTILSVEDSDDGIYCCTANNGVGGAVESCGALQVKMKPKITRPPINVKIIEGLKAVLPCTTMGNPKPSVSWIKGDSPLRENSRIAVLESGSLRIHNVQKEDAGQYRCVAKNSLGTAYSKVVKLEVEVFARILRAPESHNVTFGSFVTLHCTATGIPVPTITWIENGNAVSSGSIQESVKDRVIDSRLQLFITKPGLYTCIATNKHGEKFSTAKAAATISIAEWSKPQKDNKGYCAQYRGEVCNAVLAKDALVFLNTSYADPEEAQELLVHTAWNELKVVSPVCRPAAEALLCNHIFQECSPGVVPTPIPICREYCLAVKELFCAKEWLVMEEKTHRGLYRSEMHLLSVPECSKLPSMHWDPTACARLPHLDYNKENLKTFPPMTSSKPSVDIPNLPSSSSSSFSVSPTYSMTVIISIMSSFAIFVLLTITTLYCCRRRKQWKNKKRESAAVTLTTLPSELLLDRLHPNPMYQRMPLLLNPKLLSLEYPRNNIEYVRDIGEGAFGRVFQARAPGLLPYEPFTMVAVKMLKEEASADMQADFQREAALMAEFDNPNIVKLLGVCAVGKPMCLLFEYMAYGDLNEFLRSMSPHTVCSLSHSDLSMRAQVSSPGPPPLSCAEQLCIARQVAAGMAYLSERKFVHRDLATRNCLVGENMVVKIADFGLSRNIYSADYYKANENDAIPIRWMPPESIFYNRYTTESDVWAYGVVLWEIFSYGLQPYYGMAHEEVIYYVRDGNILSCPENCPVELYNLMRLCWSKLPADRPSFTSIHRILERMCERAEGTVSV
The assay can be described thus: Inhibition of human recombinant MUSK at 500 nM in presence of ATP by radiometric assay relative to control.

As to `O=C(N[C@@H](C1CC1)C(F)(F)F)c1cc(-c2cnn3cc(-c4ccc(F)cc4)cnc23)cs1`, the fold change (FC) in assay [1] was determined as 0.16; in assay [2] it was 0.21.

With `CNC(=O)c1ccccc1Oc1nc(Nc2cc(OC)c(OC)c(OC)c2)ncc1Br`, the inhibition in assay [3] amounted to 34%.

Broadly, the inhibition is the change of the read-out against control, counted positive when it falls.
